# Assay results gathered from unrelated publications.
# Each line is one published result; the experiments were not run side by side.
# HRH1: Histamine H1 receptor (HRH1, Homo sapiens, UniProt P35367)
# CHRM4: Muscarinic acetylcholine receptor M4 (CHRM4, Homo sapiens, UniProt P08173)
SMILES,target,assay,setting,endpoint,result
CC[C@H](C)[C@H](NC(=O)[C@H](CS)NC(=O)[C@H](CCC(N)=O)NC(=O)[C@H](CC(C)C)NC(=O)[C@H](CCCCN)NC(=O)[C@H](CCCNC(=N)N)NC(=O)[C@H](C)NC(=O)[C@@H](NC(=O)[C@H](CCC(N)=O)NC(=O)[C@@H](NC(=O)[C@H](CCC(=O)O)NC(=O)[C@H](C)NC(=O)[C@H](CCC(N)=O)NC(=O)[C@H](Cc1c[nH]cn1)NC(=S)Nc1ccc2c(c1)C(=O)OC21c2ccc(O)cc2Oc2cc(O)ccc21)C(C)C)[C@@H](C)CC)C(=O)N[C@@H](C)C(=O)N[C@@H](CC(=O)O)C(=O)N[C@@H](CCC(N)=O)C(=O)N[C@@H](Cc1ccccc1)C(=O)N[C@@H](Cc1c[nH]cn1)C(=O)N[C@@H](CCCNC(=N)N)C(=O)N[C@@H](CC(C)C)C(=O)N[C@@H](Cc1c[nH]cn1)C(=O)N[C@H](C(=O)N[C@@H](CCC(N)=O)C(=O)N[C@@H](CCC(N)=O)C(=O)O)C(C)C,"Induced myeloid leukemia cell differentiation protein Mcl-1 (MCL1, Homo sapiens, UniProt Q07820, R263A)","cell-free assay, FP",,Kd,49 µM
Fc1ccc([C@@H]2CCNC[C@H]2COc2ccc3c(c2)OCO3)cc1,"Beta-1 adrenergic receptor (ADRB1, Homo sapiens, UniProt P08588)","ligand displacement, radioligand",,Ki,10 µM
O=C(Nc1cccc(-c2ccn3c(CC4CC4)nnc3c2C(F)(F)F)c1)c1ccc(S(=O)(=O)F)cc1,"Metabotropic glutamate receptor 1 (GRM1, Homo sapiens, UniProt Q13255)","calcium signal, agonist",,EC50,> 50.1 µM
CSCC[C@H](NC(=O)[C@@H](NC(=O)[C@@H](N)Cc1ccc(O)cc1)C(C)C)C(=O)NCC(=O)N[C@@H](Cc1c[nH]cn1)C(=O)O,"Melanocortin receptor 5 (Mus musculus, UniProt P41149)","reporter gene, agonist",,EC50,26.8 µM
CNc1nc2cc(OCCCCN3CCN(c4cccc(Cl)c4Cl)CC3)ccc2s1,HRH1,"ligand displacement, radioligand",,Ki,0.056 µM
CC(C)C[C@H](NC(=O)[C@H](CCCCN)NC(=O)[C@@H]1CCCN1C(=O)[C@@H](N)CCCNC(=N)N)C(=O)N[C@@H](CCCCN)C(=O)O,HRH1,"cell-free assay, radioligand",,Ki,> 10 µM
Nc1cccc2cc3ccccc3cc12,"Ferritin light chain (FTL, Equus caballus, UniProt P02791)","binding, fluorescence",,Kd,9 µM
N[C@@H](CCP(=O)(O)O)C(=O)O,"Metabotropic glutamate receptor 4 (GRM4, Homo sapiens, UniProt Q14833)","calcium signal, agonist",,EC50,0.151 µM
OC(c1ccc(F)cc1)C(F)(F)CCN1CCC(O)(c2ccc(Cl)cc2)CC1 (racemic),HRH1,"cell-free assay, radioligand",,Ki,0.408 µM
NC(N)=NCCC[C@H](NC(=O)OCc1ccccc1)C(=O)O,"Serine protease 1 (PRSS1, Bos taurus, UniProt P00760)","enzyme activity, inhibitor, absorbance",pH 7.2,Ki,1230 µM
CC[C@H](C)[C@H](NC(=O)[C@H](CCCNC(=N)N)NC(=O)[C@H](CC(C)C)NC(=O)[C@@H](N)Cc1ccccc1)C(=O)N[C@@H](CCCNC(=N)N)C(=O)N1CCC[C@H]1C(=O)N[C@@H](CCCCN)C(=O)O,HRH1,"cell-free assay, radioligand",,Ki,> 10 µM
Cc1cc(N2CCNCC2)nc2ccccc12,CHRM4,"ligand displacement, radioligand",cell membranes,Ki,> 63.1 µM
CCCCC/C=C\C/C=C\C/C=C\C/C=C\CCCC(=O)OCCN,"Cytochrome P450 2J2 (CYP2J2, Homo sapiens, UniProt P51589)","binding, absorbance",,Kd,14 µM
c1cc(N2CCNCC2)c2cc[nH]c2c1,CHRM4,"ligand displacement, radioligand",cell membranes,Ki,> 63.1 µM
CC(C)(COP(=O)(O)OP(=O)(O)OC[C@H]1O[C@@H](n2cnc3c(N)ncnc32)[C@H](O)[C@@H]1OP(=O)(O)O)[C@@H](O)C(=O)NCCC(=O)NCCSC(=O)c1ccccc1N,"pqsD (Pseudomonas aeruginosa, UniProt P20582, C113A)","binding, ITC",,Kd,~57 µM
